Results taken from ChEMBL document CHEMBL1129298, “Nonpeptide angiotensin II receptor antagonists: synthesis, biological activities, and structure-activity relationships of imidazole-5-carboxylic acids bearing alkyl, alkenyl, and hydroxyalkyl substituents at the 4-position and their related compounds” (J Med Chem, 1996).

Assays:
Assay type in all cases: functional
Rattus norvegicus [1] = experiment: Inhibitory activity against AII-Induced Pressor response at 0.1 mg/Kg at 3 hour
Summary of the method: (§1)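 Male Wistar-Imamichi rats (300–400 g) cannulated under pentobarbital (50 mg/kg ip), fasted 24 h, tested conscious the next day. AII 50 ng/kg iv was repeated until constant, then compound in 50% aqueous DMF given orally. AII was repeated over 8 h, and mean blood pressure response inhibition (%) was recorded at 1, 3, 6 h. n = 3–5.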

Rattus norvegicus [2] = experiment: Inhibitory activity against AII-Induced Pressor response at 0.03 mg/Kg at 3 hour; summary of the method: as §1
Rattus norvegicus [3] = experiment: Inhibitory activity against AII-Induced Pressor response at 0.03 mg/Kg at 1 hr; summary of the method: as §1
Rattus norvegicus [4] = experiment: Inhibitory activity against AII-Induced Pressor response at 0.03 mg/Kg at 6 hour; summary of the method: as §1
Rattus norvegicus [5] = experiment: Inhibitory activity against AII-Induced Pressor response at 0.1 mg/Kg at 6 hour; summary of the method: as §1
Rattus norvegicus [6] = experiment: Inhibitory activity against AII-Induced Pressor response at 0.3 mg/Kg at 1 hr; summary of the method: as §1
Rattus norvegicus [7] = experiment: Inhibitory activity against AII-Induced Pressor response at 0.1 mg/Kg at 1 hr; summary of the method: as §1
Rattus norvegicus [8] = experiment: Inhibitory activity against AII-Induced Pressor response at 0.3 mg/Kg at 3 hour; summary of the method: as §1
Rattus norvegicus [9] = experiment: Inhibitory activity against AII-Induced Pressor response at 0.3 mg/Kg at 6 hour; summary of the method: as §1

For CCCc1nc(C(C)(C)O)c(C(=O)OCOC(=O)C(C)(C)C)n1Cc1ccc(-c2ccccc2-c2nn[nH]n2)cc1, the inhibition in vivo at 0.1 mg/kg (Rattus norvegicus [1]) was 84%, the inhibition in vivo at 0.03 mg/kg (Rattus norvegicus [2]) was 41% and the inhibition in vivo at 0.03 mg/kg (Rattus norvegicus [3]) was 29%. For the same compound, the inhibition in vivo at 0.03 mg/kg (Rattus norvegicus [4]) was 43%, the inhibition in vivo at 0.1 mg/kg (Rattus norvegicus [5]) was 70% and the inhibition in vivo at 0.3 mg/kg (Rattus norvegicus [6]) was 76%. The inhibition in vivo at 0.1 mg/kg (Rattus norvegicus [7]) was 75%, the inhibition in vivo at 0.3 mg/kg (Rattus norvegicus [8]) was 85% and the inhibition in vivo at 0.3 mg/kg (Rattus norvegicus [9]) was 90%.
